Screening results deposited in PubChem BioAssay by Broad Institute.
Only some compounds are listed: those with a hit (about 1.9% of all), similar ones and a draw of the others.
Cneo AK release: Cryptococcus neoformans cell lysis inducers, primary screen, AK release luminescence, single concentration; lysis activity, % at 15 µM; C. neoformans lysis, adenylate kinase release luminescence, 4 h; normalised: neutral wells 0, clomiphene wells 100; 360,000 compounds, 0.2% hits;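 active = mean lysis activity across replicates of at least 80%, whatever share of replicates individually reach that level; inactive = mean lysis activity below 80%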
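Material – log-phase Cryptococcus neoformans yeast cells · Input – 5 × 10^6 yeast cells/mL · Medium – fresh YPD growth medium · Doses – single compound concentration per well · Timing – static 4 h at 37 °C with compound, 1 h detection · Detection – adenylate kinase release luminescence · Read-out – signal increase indicating cell lysis · Control set – Clomiphene as positive lysis control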
PGC1a acetyl inh: inhibitors of PGC1a acetylation signal, primary screen, cell-based, U2OS, AlphaScreen, inhibitor mode | AlphaScreen anti-acetyl-lysine; with virally co-expressed GCN5 acetyltransferase | inhibition, % at 15.6 µM | 350,000 compounds, 0.17% hits | AID 651687, 2012;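 active = every replicate shows inhibition of at least 40%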;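 also: 0% = neutral control wells and 100% = positive control wells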
XiGFP reactiv: activators of inactive X chromosome reactivation, primary screen, imaging, XiGFP fibroblasts, GFP high-content imaging, set 2; 360,000 compounds, 0.055% hits; AID 743238, 2013; activation, % at 7.58 µM; XiGFP mouse fibroblasts, % GFP-positive cells imaging, 3 d; cells co-treated with 5-aza-dC sensitizer; scaled so ellipticine positive control = 100%;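 active = mean normalized replicate activation at least 10% and every replicate at or above 10%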;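 also: 0% = median of on-plate neutral control wells and 100% = ellipticine 6 µM median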
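Material: XiGFP fibroblasts, SV40-immortalized; Buffer or medium: DMEM containing 5-aza-dC; Compound dosing: single point; Times: 3 days compound exposure.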
FN deposit inh: inhibitors of fibronectin matrix deposition, primary screen, AH1F cells, Alexa488-fibronectin fluorescence, plate reader; AH1F fibroblasts, overnight; AID 743247, 2014; inhibition, % at 12.6 µM; 350,000 compounds, 0.086% hits;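 active = mean inhibition across replicates of 30% or more, regardless of how many single replicates reach that level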;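 also: positive control wells lacked labelled fibronectin entirely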
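Assay system: AH1F fibroblast monolayer, labelled fibronectin deposition. Amount: 10000 cells per well. Also added: labelled fibronectin 24 nM. Compound: single-point pinned compound. Incubation: cell attachment 1 h, compound and FN exposure overnight. Detection: fluorescence after three HBSS washes, excitation 485 nm, emission 525 nm. Read-out: inhibition of fibronectin deposition signal.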
DENV2 CPE rescue: inhibitors of DENV2 cytopathic effect, primary screen, cell-based, plate reader, single concentration; DENV2-infected cells, cytopathic effect rescue; CPE inhibition, % at 9.99 µM; 350,000 compounds, 1.7% hits; AID 651640, 2012; in the data active = CPE inhibition above about 20%, passing the limit was not always enough; tested in BHK-21 cells;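 also: 0% = median of neutral control wells and 100% = median of positive control wells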
F508del corr: F508del CFTR correction, initial screen, CFBE line, single point. CFBE cells, YFP halide quenching; stimulated with forskolin plus potentiator P3; % fluorescence drop versus neutral controls. activity (quench increase), % at 7.58 µM. 350,000 compounds, 0.36% hits. AID 720511, 2013;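 active = mean added fluorescence quench of at least 8% versus neutral control, with both replicates also reaching 8%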;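 also: cells transiently co-express mutant CFTR-F508del with the halide-sensitive YFP; corrector assay measuring rescue of mutant channel to the surface after 24 h compound exposure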
An asterisk follows results filed as active; ? = inconclusive; / = no result given.

SMILES	Cneo AK release	PGC1a acetyl inh	XiGFP reactiv	FN deposit inh	DENV2 CPE rescue	F508del corr
CCN(CC(=O)Nc1ccc(OC)cc1)C(=O)CSCc1c(C)noc1C	2	4	0	-6	74*	-3
COc1ccc(-c2c(C(=O)c3ccccc3)[nH]c(N)c2C(=O)NCCc2c[nH]c3ccccc23)cc1	/	/	0	-8	31*	0
O=C(Nc1ccnn1C1CCN(CC(O)CO)CC1)C1CCCC1 (stereo not drawn)	1	-3	0	/	71*	1
CC1(c2nnnn2Cc2ccccc2)CCC(=O)N1CCCN1CCOCC1 (stereo not drawn)	/	/	0	-6	19	0
C#CCOCCOCCOCCNc1nc(N2CCN(C(=O)[C@H]([C@@H](C)CC)n3cc(CCC(=O)O)nn3)CC2)nc(N2CCN(C(=O)[C@H](CCCCN)n3cc(CCCC)nn3)CC2)n1	1	/	0	6	?	9.2*
O=C(C[C@@H]1C=C[C@H](NC(=O)Nc2ccccc2F)[C@H](CO)O1)NCc1ccc(Cl)cc1	-4	4	0	/	4	0
C[C@H](CO)N1C[C@H](C)[C@@H](CN(C)Cc2ccncc2)OCCCC[C@H](C)Oc2ccc(NC(=O)NC3CCCCC3)cc2C1=O	111*	11	0	3	-12	-1
CCN[C@H]1C[C@H](C)S(=O)(=O)c2sc(S(N)(=O)=O)cc21	-1	/	0	-6	4	2
C[C@@H]1CN([C@H](C)CO)C(=O)Cc2cc(NC(=O)Cc3cn(C)c4ccccc34)ccc2O[C@H]1CN(C)Cc1ccc2c(c1)OCO2	-2	-16	-1	/	51*	-1
C[C@@H]1CN([C@@H](C)CO)S(=O)(=O)c2ccc(-c3ccccc3)cc2O[C@H]1CN(C)CC1CCCC1	3	5	-1	/	39*	4
C[C@@H]1CN([C@@H](C)CO)C(=O)Cc2cc(NC(=O)Nc3cccc4ccccc34)ccc2O[C@@H]1CN(C)S(=O)(=O)c1cccs1	95*	0	0	/	/	0
CC(C)(C)c1ccc(OCC(=O)Nc2ccc3c4c(cccc24)C(=O)NC3=O)cc1	-2	-2	1	-3	6	20*
CCN(CC)CCCNc1nc2cc(OC)c(OC)cc2c2nc(-c3ccccc3)nn12	3	2	/	-18	/	/
C[C@@H]1CN([C@@H](C)CO)S(=O)(=O)c2ccc(-c3ccccc3)cc2O[C@H]1CN(C)C(=O)C1CCCCC1	112*	-16	-1	/	-17	2
Cc1cccc(C(=O)Nc2ccc(C(=O)/C=C/c3cccnc3)cc2)c1	0	54*	0	9	/	/
Nc1ccc(N2C(=O)c3ccccc3C2=O)c(Cl)c1	1	/	0	3	39*	0
COc1ccc(CNC(=O)[C@@H](NC(=O)C2CCN(S(=O)(=O)c3ccccc3)CC2)C(C)C)cc1	3	1	0	-5	7	0
CCC(=O)N(CC(C)C)C[C@@H]1[C@@H](c2ccccc2)[C@@H](CO)N1S(C)(=O)=O	/	/	0	-10	29*	0
Cc1ccc(S(=O)(=O)Nc2ccc3c(c2)C(=O)N([C@@H](C)CO)C[C@H](C)[C@@H](CN(C)S(=O)(=O)c2ccc(Cl)cc2)OCCCC[C@@H](C)O3)cc1	-1	-9	0	1	9	6
Cc1cnc(NC(=O)CCc2ccccc2)s1	4	-17	0	9	4	8.9*
O=C(C[C@H]1CC[C@H]2[C@@H](COC[C@@H](O)CN2C(=O)c2cccnc2)O1)NCc1ccc(-c2ccccc2)cc1	0	2	0	2	-2	-3
